# Published values of several laboratories.
# HTR2A: 5-hydroxytryptamine receptor 2A (HTR2A, Homo sapiens, UniProt P28223)
# PPO3: PPO3 (Agaricus bisporus, UniProt C7FF04)
Compound,target,observed,mode,technique,concentration,inhibition
CC(C)CC(=O)OC[C@H]1O[C@@](C#N)(c2ccc3c(N)ncnn23)[C@H](O)[C@@H]1O,HTR2A,cell-free assay,,,20 µM,5%
COc1cc(/C=C/C(=O)O)ccc1OCc1cn(CC(=O)Nc2ccc([N+](=O)[O-])cc2C)nn1,PPO3,enzyme activity,inhibitor,,40 µM,44.9%
COc1cc2c(cc1OC)-c1c(OC)c(OC)cc3c1[C@H](C2)N(C)CC3,HTR2A,ligand displacement,,radioligand,10 µM,65%
c1cncc([C@@H]2CCCN2)c1,"Kappa-type opioid receptor (OPRK1, Homo sapiens, UniProt P41145)",ligand displacement,,,50 µM,-6.74%
COc1cc2cc3c4c(cc(OC)c(OC)c4c2cc1OC)CCN3C,HTR2A,ligand displacement,,radioligand,10 µM,10%
COc1cc(/C=C/C(=O)O)ccc1OCc1cn(CC(=O)Nc2cccc(Cl)c2)nn1,PPO3,enzyme activity,inhibitor,,40 µM,11.4%
COc1cc2c3c(c1OC)-c1c(OC)ccc(Br)c1CC3N(C)CC2 (stereo not drawn),HTR2A,ligand displacement,,radioligand,10 µM,80%
COc1cc(/C=C/C(=O)O)ccc1OCc1cn(CC(=O)NCCc2ccccc2)nn1,PPO3,enzyme activity,inhibitor,,40 µM,10.4%
CN1CCC[C@H]1c1cccnc1,"Neuronal acetylcholine receptor; alpha4/beta2 (Rattus norvegicus, UniProt P09483+P12390)",ligand displacement,,radioligand,50 µM,97.6%
